Measured values published in ChEMBL document CHEMBL4373672, “A small molecule drug conjugate (SMDC) of DUPA and a duocarmycin built on the solid phase” (Medchemcomm, 2019).

What was measured:
[1] = tested on: DNA; assay: DNA alkylating activity in human LNCAP cells exhibiting increased cathepsin B activity and overexpressing GCPII assessed as reduction in cell viability incubated for 72 hrs by MTS assay; assay type: functional, cell-based
Outline: (§1)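 Cell lines from ECACC, grown in supplier-recommended media with 10% foetal calf serum and 2 mM L-glutamine, kept at 1-9 x 10^5 cells/mL, 37 °C, 5% CO2. Seeded at 3 x 10^4 cells/100 μL and exposed in triplicate to compound at 100 μM down to 0.00001 μM (10-fold steps) for 72 h; final DMSO 1%. Stocks in DMSO made fresh each day. Doxorubicin hydrochloride (10 μM) served as the 100% inhibition value. MTS reagent added for 3 h, absorbance read at 490 nm. Three independent runs on different passages; IC50 from curve fit.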

[2] = tested on: DNA; assay: DNA alkylating activity in GCPII negative human PC3 cells exhibiting increased cathepsin B activity assessed as reduction in cell viability incubated for 72 hrs by MTS assay; assay type: functional; settings: PC-3, 72 h; outline: as §1
[3] = tested on: DNA; assay: DNA alkylating activity in human NCI-H292 cells exhibiting increased cathepsin B activity and overexpressing GCPII assessed as reduction in cell viability incubated for 72 hrs by MTS assay; assay type: functional, cell-based; settings: NCI-H292, 72 h; outline: as §1
[4] = tested on: DNA; assay: DNA alkylating activity in human A549 cells exhibiting increased cathepsin B activity and overexpressing GCPII assessed as reduction in cell viability incubated for 72 hrs by MTS assay; assay type: functional, cell-based; settings: A549, 72 h; outline: as §1
[5] = tested on: DNA; assay: DNA alkylating activity in human MCF7 cells exhibiting increased cathepsin B activity and overexpressing GCPII assessed as reduction in cell viability incubated for 72 hrs by MTS assay; assay type: functional, cell-based; settings: MCF7, 72 h; outline: as §1
[6] = tested on: DNA; assay: DNA alkylating activity in human SKBR3 cells exhibiting increased cathepsin B activity and reduced GCPII expression assessed as reduction in cell viability incubated for 72 hrs by MTS assay; assay type: functional, cell-based; settings: SK-BR-3, 72 h; outline: as §1
[7] = tested on: DNA; assay: DNA alkylating activity in human SK-MEL-28 cells exhibiting increased cathepsin B activity and overexpressing GCPII assessed as reduction in cell viability incubated for 72 hrs by MTS assay; assay type: functional, cell-based; settings: SK-MEL-28, 72 h; outline: as §1
[8] = tested on: DNA; assay: DNA alkylating activity in human GCPII negative 16HBE14o cells deficient of cathepsin B activity assessed as reduction in cell viability incubated for 72 hrs by MTS assay; assay type: functional; outline: as §1
[9] = tested on: DNA; assay: DNA alkylating activity in GCPII negative human PC3 cells exhibiting increased cathepsin B activity assessed as reduction in cell viability incubated with GCPII binder 2-PMPA for 1 hr followed by incubation with compound for 48 hrs by MTS assay; assay type: functional; settings: PC-3
Outline: (§2)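 Pre-treatment of cells (3 x 10^4/100 μL) with 10 μM 2-PMPA for 1 h. Compound in DMSO was then added in triplicate at 100 μM to 0.0001 μM (10-fold steps), 48 h at 37 °C, 5% CO2; final DMSO 1%. Doxorubicin hydrochloride defined 100% inhibition. MTS reagent for 3 h, absorbance at 490 nm. Three independent runs on different passages.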

[10] = tested on: DNA; assay: DNA alkylating activity in human LNCAP cells exhibiting increased cathepsin B activity and overexpressing GCPII assessed as reduction in cell viability incubated with GCPII binder 2-PMPA for 1 hr followed by incubation with compound for 48 hrs by MTS assay; assay type: functional, cell-based; outline: as §2

**Q.** With NC(=O)c1cc2c3c(cc(O)c2[nH]1)N(C(=O)c1ccc(N)cc1)CC3CCl (stereo not given) as the molecule, how does the IC50 [1] read?
**A.** 15.7 nM

**Q.** What about the IC50 [2] of the same molecule?
**A.** 4.7 nM

**Q.** And the IC50 [3]?
**A.** 7.3 nM

**Q.** What about the IC50 [4] of the same molecule?
**A.** 36.6 nM

**Q.** And the IC50 [5]?
**A.** 181 nM

**Q.** What about the IC50 [6] of the same molecule?
**A.** 2.3 nM

**Q.** What about the IC50 [7] of the same molecule?
**A.** 22.5 nM

**Q.** What about the IC50 [8] of the same molecule?
**A.** 85.4 nM

**Q.** What about the IC50 [9] of the same molecule?
**A.** 6.1 nM

**Q.** What about the IC50 [10] of the same molecule?
**A.** 25.5 nM
